The results in this text go back to paper PMC8530978 (Bioorganic chemistry, 2021).

One test has as its target T1, HDAC6 (Homo sapiens, UniProt Q9UBN7).
T1 sequence (Q9UBN7 1-1215): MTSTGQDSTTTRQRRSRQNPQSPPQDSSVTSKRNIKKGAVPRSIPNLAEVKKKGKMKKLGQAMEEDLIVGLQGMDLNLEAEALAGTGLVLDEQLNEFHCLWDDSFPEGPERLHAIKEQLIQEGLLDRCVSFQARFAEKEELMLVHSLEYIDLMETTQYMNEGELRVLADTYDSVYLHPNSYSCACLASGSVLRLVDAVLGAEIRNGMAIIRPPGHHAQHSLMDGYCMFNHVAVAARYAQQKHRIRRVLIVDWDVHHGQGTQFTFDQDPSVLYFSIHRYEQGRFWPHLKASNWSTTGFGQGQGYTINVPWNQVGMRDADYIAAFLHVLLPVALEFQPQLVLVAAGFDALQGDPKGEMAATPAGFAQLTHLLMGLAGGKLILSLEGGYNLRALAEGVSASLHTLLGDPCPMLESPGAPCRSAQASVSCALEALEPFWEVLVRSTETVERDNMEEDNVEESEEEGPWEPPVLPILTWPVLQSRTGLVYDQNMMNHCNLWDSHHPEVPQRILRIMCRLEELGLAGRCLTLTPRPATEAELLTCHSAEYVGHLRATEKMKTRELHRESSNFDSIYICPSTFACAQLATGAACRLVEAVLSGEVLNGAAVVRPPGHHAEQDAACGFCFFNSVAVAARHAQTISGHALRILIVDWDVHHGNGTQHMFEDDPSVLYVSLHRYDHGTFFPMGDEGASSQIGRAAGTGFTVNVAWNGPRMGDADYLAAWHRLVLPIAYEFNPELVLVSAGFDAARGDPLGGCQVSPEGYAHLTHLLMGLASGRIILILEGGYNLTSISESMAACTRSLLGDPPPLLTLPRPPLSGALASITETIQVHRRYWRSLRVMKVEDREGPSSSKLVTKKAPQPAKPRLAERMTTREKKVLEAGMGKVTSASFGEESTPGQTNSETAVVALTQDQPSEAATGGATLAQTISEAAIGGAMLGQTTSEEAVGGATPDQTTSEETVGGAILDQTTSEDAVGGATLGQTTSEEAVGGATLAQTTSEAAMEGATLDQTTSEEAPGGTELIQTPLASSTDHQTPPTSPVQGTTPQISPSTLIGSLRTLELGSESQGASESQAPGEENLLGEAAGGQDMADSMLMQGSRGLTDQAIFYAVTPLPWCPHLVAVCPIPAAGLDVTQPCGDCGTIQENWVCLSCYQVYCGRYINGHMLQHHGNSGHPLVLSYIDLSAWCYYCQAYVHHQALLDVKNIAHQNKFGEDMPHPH
The test can be described thus: HDAC-Glo inhibitor testing with recombinant HDAC6. It counts as biochemical.

The subject of test [1] is purified HDAC isoforms (HDAC1, 2, 3, 8 and HDAC6). Put plainly: Single concentration. In kind it is biochemical. The conditions noted are these: 100 μM, HDAC1, 2, 3, 8 and 6. The procedure, abridged: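 Recombinant HDAC1, 2, 3, 6 or 8 (1 μL of enzyme stock at 3, 1, 30, 35 or 70 ng/μL respectively) in HDAC-Glo buffer, incubated 3 h at room temperature with test compound in DMSO. HDAC-Glo reagent then added; luminescence read every 3 min for 30 min. Peak signal corrected against a no-enzyme background and divided by the no-inhibitor signal to give % activity remaining.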

Test [2] concerns NCI sixty human tumor cell line panel. Put plainly: NCI sixty human tumor cell line panel, single dose 10 μM. The conditions noted are these: Homo sapiens, read-out: Mean % growth at 10 μM. In kind it is cell-based.
For another test, the target named is HDAC2 (Homo sapiens, UniProt Q92769). The test can be described thus: HDAC-Glo inhibitor testing with recombinant HDAC2. In kind it is biochemical.
HDAC2, sequence (Q92769 whole entry): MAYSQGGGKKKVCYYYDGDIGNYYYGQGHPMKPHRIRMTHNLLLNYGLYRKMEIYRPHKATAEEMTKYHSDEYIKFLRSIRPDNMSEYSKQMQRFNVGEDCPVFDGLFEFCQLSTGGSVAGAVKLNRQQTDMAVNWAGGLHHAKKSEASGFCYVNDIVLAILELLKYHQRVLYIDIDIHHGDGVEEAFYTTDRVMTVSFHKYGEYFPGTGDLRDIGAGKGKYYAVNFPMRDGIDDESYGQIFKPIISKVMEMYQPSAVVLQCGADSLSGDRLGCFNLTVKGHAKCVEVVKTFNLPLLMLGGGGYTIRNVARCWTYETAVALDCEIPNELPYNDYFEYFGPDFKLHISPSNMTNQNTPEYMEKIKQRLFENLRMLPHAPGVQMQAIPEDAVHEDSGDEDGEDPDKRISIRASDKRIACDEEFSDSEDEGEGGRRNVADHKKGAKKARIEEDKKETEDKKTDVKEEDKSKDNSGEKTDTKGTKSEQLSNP
The subject of test [3] is HeLaM cells. Put plainly: Flow cytometry cell cycle analysis. It counts as cell-based. To be noted: for cells in G2/M: 48 hours, subG1 excluded (DMSO 10%); for subG1 population: 72 hr post treatment (DMSO 14%). Put shortly:
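5 × 10^5 HeLaM cells plated, treated next day with test compound or DMSO for 24, 48 or 72 h. All cells (floating and attached) collected and fixed in 70% ethanol (final). […] 10 μg/ml, 30 min, 37 °C, then propidium iodide in PBS + 2% FBS. SubG1 gated; subG1 excluded before modeling live-cell cycle distribution.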

The next test deals with HDAC1 (Homo sapiens, UniProt Q13547). Put plainly: HDAC-Glo inhibitor testing with recombinant HDAC1. It counts as biochemical.
HDAC1, sequence (Q13547 whole entry): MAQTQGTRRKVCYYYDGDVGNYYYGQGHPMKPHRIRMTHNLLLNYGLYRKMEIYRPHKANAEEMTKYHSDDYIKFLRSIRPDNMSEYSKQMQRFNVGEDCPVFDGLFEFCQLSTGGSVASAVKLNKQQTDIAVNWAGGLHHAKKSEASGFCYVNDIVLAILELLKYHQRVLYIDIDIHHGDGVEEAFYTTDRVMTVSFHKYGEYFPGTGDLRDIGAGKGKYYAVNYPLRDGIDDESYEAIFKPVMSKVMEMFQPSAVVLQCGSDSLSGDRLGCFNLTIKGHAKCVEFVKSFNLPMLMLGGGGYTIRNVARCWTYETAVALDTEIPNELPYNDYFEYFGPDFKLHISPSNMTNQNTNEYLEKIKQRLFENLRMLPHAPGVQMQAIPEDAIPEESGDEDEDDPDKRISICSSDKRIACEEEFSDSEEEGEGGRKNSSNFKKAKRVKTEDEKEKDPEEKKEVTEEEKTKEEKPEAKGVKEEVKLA
Test [4] has as its system acetylation of SMC3 in HeLaM cells. Put plainly: Western blot of SMC3 acetylation in HeLaM cells. It counts as cell-based. To be noted: overnight treatment. Put shortly: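 Acetylated SMC3 detected by immunoblot with an anti-acetyl-SMC3 antibody, HRP-conjugated secondary antibody and enhanced chemiluminescence, imaged on film.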
A further test has as its system HCT 116 cells. The test can be described thus: MTS reduction assay, antiproliferative activity on HCT 116. To be noted: Homo sapiens, HCT-116, 96 h. It counts as cell-based. Put shortly: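 HCT116 cells grown in McCoy's 5A with 10% FBS (37 °C, 5% CO2), seeded at 3 × 10^3/well in triplicate and left to adhere overnight. Exposed to test compound at 0.01–100 μM, or DMSO, for 96 h. MTS reagent added for 2 h at 37 °C; absorbance read at 490 nm. Curves of log(concentration) vs response fitted with a variable Hill slope.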

Test [5] has as its system HeLaM cells. The test can be described thus: Phase contrast time lapse microscopy, mitotic duration. The conditions noted are these: asynchronous HeLaM cells, images every 12 min. It counts as cell-based.
Test [6] relates to mitotic spindle of HeLaM cells. It counts as cell-based. To be noted: compound 10 μM + MG132 + ZM447439 (DMSO+MG132+ZM447439 3%).
For test [7], the system named is HDAC8-null and control HCT116 cells. Put plainly: Cytotoxicity in HDAC8-null versus control HCT116 cells. It counts as cell-based, human. The conditions noted are these: 10 μM.
Test [8] concerns HeLaM cells. Put plainly: Chromosome drops to determine mitotic index. It counts as cell-based. To be noted: 10 μM, after release from thymidine block. Put shortly:
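HeLaM cells held in S phase with a single 2 mM thymidine block overnight, washed in PBS and released into test compound for about 9 h, then given ZM447439 for 90 min. Attached and floating cells were pooled, trypsinized, swollen in 0.075 M KCl (10 min, 37 °C), fixed in methanol:acetic acid 3:1 and dropped onto slides. DAPI stain. Mitotic index scored blinded over at least three experiments.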

In test [9] the test system is HeLaM cells expressing mcherry-α-tubulin. The test can be described thus: Spindle reassembly after recovery from cold shock. It counts as cell-based. The conditions noted are these: 8 minutes post-rewarming, versus control. Put shortly: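 HeLaM clone stably expressing mCherry-α-tubulin, treated with test compound or DMSO for 30 min at 37 °C, chilled 30 min at 4 °C, then rewarmed at 37 °C. Fixed at 0, 4, 8 and 20 min after rewarming; wide-field fluorescence imaging. Four repeats, 10–30 cells per condition per experiment. Blinded 8-min images scored, and spindle outlines traced to quantify morphology.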

Test [10] concerns histone H3 acetylation and tubulin acetylation in HCT116 cells. The test can be described thus: Western blot of histone H3 and tubulin acetylation in HCT116 cells. It counts as cell-based, human. To be noted: HCT116, 24 h, IPEs up to highest concentration 25 μM. Put shortly:
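HCT116 cells (2 × 10^6 per T-25 flask) adhered overnight, then given test compound at 1, 10 or 25 μM, or DMSO, for 24 h. Lysed in RIPA; protein measured by BCA. Acetyl-histone H3 and acetyl-tubulin immunoblotted, detected with fluorescent secondary antibodies on an Odyssey scanner.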

The target in test [11] is tubulin heterodimers, purified from porcine brain (Sus scrofa, UniProt P02554). The test can be described thus: Turbidity-based tubulin polymerization assay. The conditions noted are these: for Vmax of tubulin polymerization: 37 °C, exponential phase (DMSO 10 mOD/min). In kind it is biochemical.
tubulin heterodimers, purified from porcine brain, sequence (P02554 whole entry): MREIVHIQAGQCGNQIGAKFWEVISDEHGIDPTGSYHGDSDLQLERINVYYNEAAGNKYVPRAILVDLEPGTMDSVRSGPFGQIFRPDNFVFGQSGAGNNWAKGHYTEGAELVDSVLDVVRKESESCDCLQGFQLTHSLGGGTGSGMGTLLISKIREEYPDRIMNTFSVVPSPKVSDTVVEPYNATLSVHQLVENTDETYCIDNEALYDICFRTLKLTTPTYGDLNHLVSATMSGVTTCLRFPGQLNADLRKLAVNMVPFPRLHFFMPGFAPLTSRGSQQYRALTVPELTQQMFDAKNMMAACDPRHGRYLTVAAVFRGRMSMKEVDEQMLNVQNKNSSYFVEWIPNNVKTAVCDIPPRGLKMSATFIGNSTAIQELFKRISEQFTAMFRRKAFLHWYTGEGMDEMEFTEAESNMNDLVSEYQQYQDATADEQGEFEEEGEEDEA
tubulin heterodimers, purified from porcine brain, sequence (P02550 whole entry partner): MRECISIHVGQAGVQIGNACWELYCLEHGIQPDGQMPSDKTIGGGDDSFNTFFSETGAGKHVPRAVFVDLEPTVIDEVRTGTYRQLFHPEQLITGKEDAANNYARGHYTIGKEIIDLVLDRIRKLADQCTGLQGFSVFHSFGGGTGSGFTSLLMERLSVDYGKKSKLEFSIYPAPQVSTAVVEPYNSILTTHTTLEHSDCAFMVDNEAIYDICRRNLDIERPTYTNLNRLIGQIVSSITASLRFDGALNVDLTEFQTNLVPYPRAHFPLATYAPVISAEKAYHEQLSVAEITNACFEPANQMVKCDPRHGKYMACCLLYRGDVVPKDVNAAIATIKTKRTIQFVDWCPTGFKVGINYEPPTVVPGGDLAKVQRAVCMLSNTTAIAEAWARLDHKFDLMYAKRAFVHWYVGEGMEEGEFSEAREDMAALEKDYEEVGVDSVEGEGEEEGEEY

As for `O=C(Cc1ccc(/C=C/C(=O)c2ncc[nH]2)cc1)Nc1ccc(Cl)cc1` [IPE-8, (E)-2-(-4(3-(1H-imidazol-2-yl)-3-oxoprop-1-en-1-yl)phenyl)-N-(4-chlorophenyl)acetamide], the half-maximal inhibitory concentration (IC50) at HDAC6, on HDAC2 and on HDAC1 was greater than 100 µM each time. Moreover, in test [1], the “activity remaining, each HDAC isoform” value is given as 20–80%. Moreover, the activity at 10 µM in test [2] turned out to be 21.1%. The “cells in G2/M” value with HeLaM cells [3] amounted to 33%. The subG1 population with HeLaM cells [3] was determined as 59%. In addition, the SMC3 acetylation entry in test [4] is on record as “no effect on SMC3 acetylation”. The compound also displayed a GI50 in the test with HCT 116 cells of 5.14 µM.
As to `COc1ccc(Cn2ccc3ccc(C(=O)NO)cc32)cc1` [PCI34051, reference compound], the “mitotic duration / mitotic arrest” value in the test on HeLaM cells [5] was 1.5 h. Moreover, the SMC3 acetylation entry in test [4] is “an increase in SMC3 acetylation”. In [6], the spindle collapse result is on record as “did not produce the same aberrant spindle”.
Turning to `O=C(Cc1ccc(/C=C/C(=O)c2ncc[nH]2)cc1)Nc1ccc(F)cc1` [IPE-7, (E)-2-(4-(3-(1H-Imidazol-2-yl)-3-oxoprop-1-en-1-yl)phenyl)-N-(4-fluorophenyl)acetamide], the “activity remaining, each HDAC isoform” value in [1] is 20–80%. Moreover, in [2], the activity at 10 µM is 27.5%. Also, the “cell killing of parental and HDAC8-null cells” value in test [7] was “both parental and HDAC8-null cells were killed”. In addition, the “cells in G2/M” value in the test on HeLaM cells [3] worked out at 36%. Also, in the test with HeLaM cells [3], the subG1 population is recorded as 58%. Besides, the “mitotic arrest (mitotic index)” value in the test on HeLaM cells [8] is on record as “arrested cells in mitosis”. In test [9], the abnormal spindles entry was “significantly more abnormal spindles”. Moreover, the “global histone H3 acetylation and tubulin acetylation” value in test [10] is listed as “no increase in global histone acetylation or tubulin acetylation”. Besides, the “Vmax of tubulin polymerization” value was found to be 5.5 mOD/min in test [11] (10 μM compound) and 4.5 mOD/min in test [11] (50 μM compound). In test [11] (50 μM, cooling to ~15°C), the “microtubule depolymerization upon cooling” value was “Depolymerization was accelerated”. The SMC3 acetylation entry in test [4] is listed as “no effect on SMC3 acetylation”. Also, the spindle collapse in [6] was determined as 97%. In the test on HCT 116 cells, this compound returned a GI50 of 6.95 µM.
